According to ChEMBL document CHEMBL1124186, “Synthesis and evaluation of tylosin-related macrolides modified at the aldehyde function: a new series of orally effective antibiotics” (1988):
≈ marks a conversion by molar mass, not a printed value.

Tests used:
Bacteroides fragilis [1] = assay: In vitro antimicrobial activity against anaerobic bacteria bacteroides fragilis 111; format: functional
Bacteroides fragilis [2] = assay: In vitro antimicrobial activity against anaerobic bacteria bacteroides fragilis 1877; format: functional
Bacteroides fragilis [3] = assay: In vitro antimicrobial activity against anaerobic bacteria bacteroides fragilis 1936B,; format: functional
Eikenella corrodens = assay: In vitro antimicrobial activity against anaerobic bacteria bacteroides corrodens 1874; format: functional
Phocaeicola vulgatus = assay: In vitro antimicrobial activity against anaerobic bacteria bacteroides vulgatus 1211; format: functional
[4] = tested on: Prevotella melaninogenica; assay: In vitro antimicrobial activity against anaerobic bacteria bacteroides melaninogenicus 1856,; format: functional
[5] = tested on: Bacteroides thetaiotaomicron; assay: In vitro antimicrobial activity against anaerobic bacteria bacteroides thetaiotaomicron 1438; format: functional
Clostridioides difficile = assay: In vitro antimicrobial activity against anaerobic bacteria Clostridium difficile 2994; format: functional
Clostridium perfringens = assay: In vitro antimicrobial activity against anaerobic bacteria clostridium perfringens 81,; format: functional
Clostridium septicum = assay: In vitro antimicrobial activity against anaerobic bacteria clostridium septicum 1128; format: functional
Chlamydia trachomatis = assay: In vitro antimicrobial activity against chlamydia trachomatis.; format: functional
Fusobacterium = assay: In vitro antimicrobial activity against anaerobic bacteria fusobacterium symbiosum 1470; format: functional
Haemophilus influenzae [6] = assay: In vitro antimicrobial activity against aerobic bacteria Haemophilus influenzae 76; format: functional
Haemophilus influenzae [7] = assay: In vitro antimicrobial activity against aerobic bacteria Haemophilus influenzae MX366,; format: functional
Haemophilus influenzae [8] = assay: In vitro antimicrobial activity against Haemophilus influenzae.; format: functional
[9] = tested on: Haemophilus parainfluenzae; assay: In vitro antimicrobial activity against aerobic bacteria Haemophilus parainfluenzae 9796; format: functional
[10] = In vitro antimicrobial activity against anaerobic bacteria peptostreptococcus intermedius 1264; format: functional
[11] = tested on: Peptoniphilus asaccharolyticus; assay: In vitro antimicrobial activity against anaerobic bacteria peptococcus asaccharolyticus 1302; format: functional
Anaerococcus prevotii = assay: In vitro antimicrobial activity against anaerobic bacteria peptococcus prevoti 1281; format: functional
Cutibacterium acnes = assay: In vitro antimicrobial activity against anaerobic bacteria propionibacterium acnes 79; format: functional
Streptococcus [12] = assay: In vitro antimicrobial activity against aerobic bacteria Streptococcus B 8; format: functional
Streptococcus [13] = assay: In vitro antimicrobial activity against aerobic bacteria Streptococcus C 24; format: functional
Streptococcus [14] = assay: In vitro antimicrobial activity against aerobic bacteria Streptococcus D 8043; format: functional
Streptococcus [15] = assay: In vitro antimicrobial activity against aerobic bacteria Streptococcus D 9960; format: functional
Streptococcus [16] = assay: In vitro antimicrobial activity against aerobic bacteria Streptococcus G Kruder; format: functional; settings: Streptococcus; read-out: MIC
[17] = tested on: Staphylococcus epidermidis; assay: In vitro antimicrobial activity against aerobic bacteria Streptococcus epi 270; format: functional
Staphylococcus aureus [18] = assay: In vitro antimicrobial activity against Staphylococcus aureus X1; format: functional
Staphylococcus aureus [19] = assay: In vitro antimicrobial activity against aerobic bacteria Staphylococcus aureus 513E; format: functional
Staphylococcus aureus [20] = assay: In vitro antimicrobial activity against aerobic bacteria Staphylococcus aureus V140,; format: functional
Staphylococcus aureus [21] = assay: In vitro antimicrobial activity against aerobic bacteria Staphylococcus aureus V41; format: functional
Staphylococcus aureus [22] = assay: In vitro antimicrobial activity against aerobic bacteria Staphylococcus aureus X400; format: functional
Streptococcus pyogenes [23] = assay: Effective dose against Streptococcus pyogenes C203 when administered orally; format: functional; settings: po
Procedure, shortened: (§1)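 Mouse protection test: infected mice were dosed twice, at 1 and 5 h postinfection, either subcutaneously or orally. […] The result is expressed as ED50 in mg/kg × 2.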

Streptococcus pyogenes [24] = assay: Effective dose against Streptococcus pyogenes C203 when administered sc; format: functional; procedure, shortened: as §1
Streptococcus pneumoniae [25] = assay: In vitro antimicrobial activity against aerobic bacteria Streptococcus pneumoniae B1-438; format: functional, streptococcus pneum
Streptococcus pyogenes [26] = assay: In vivo effective dose against experimental infections in rodent caused by Streptococcus pyogenes C203 when administered sc; format: functional
Streptococcus sanguinis = assay: In vitro antimicrobial activity against aerobic bacteria Streptococcus sanguis MX132; format: functional
Streptococcus pneumoniae [27] = assay: In vitro antimicrobial activity against Streptococcus pneumoniae; format: functional
[28] = tested on: Staphylococcus epidermidis; assay: In vitro antimicrobial activity against Staphylococcus epidermidis EPI1; format: functional
[29] = tested on: Staphylococcus epidermidis; assay: In vitro antimicrobial activity against aerobic bacteria Streptococcus epi 222; format: functional
Enterococcus faecium = assay: In vitro antimicrobial activity against Streptococcus faecium X66; format: functional, streptococcus fae-cium
Streptococcus pyogenes [30] = assay: In vitro antimicrobial activity against Streptococcus pyogenes C203; format: functional
Streptococcus viridans = assay: In vitro antimicrobial activity against aerobic bacteria Streptococcus viridans 9943; format: functional
Streptococcus [31] = assay: In vitro antimicrobial activity against aerobic bacteria Streptococcus B 5; format: functional
Staphylococcus aureus [32] = assay: In vitro antimicrobial activity against aerobic bacteria Staphylococcus aureus V135; format: functional
Haemophilus influenzae [33] = assay: In vitro antimicrobial activity against aerobic bacteria Haemophilus influenzae 465; format: functional
[34] = tested on: Prevotella melaninogenica; assay: In vitro antimicrobial activity against anaerobic bacteria bacteroides melaninogenicus 2736; format: functional
[35] = tested on: Fusobacterium necrophorum; assay: In vitro antimicrobial activity against anaerobic bacteria usobacterium necrophorum 6054A; format: functional
Collinsella aerofaciens [36] = assay: In vitro antimicrobial activity against anaerobic bacteria eubacterium aerofaciens 1235; format: functional
Streptococcus [37] = assay: In vitro antimicrobial activity against aerobic bacteria Streptococcus D 2041; format: functional
[38] = tested on: Peptostreptococcus anaerobius; assay: In vitro antimicrobial activity against anaerobic bacteria eubacterium peptostreptococcus anaerobius 1428,; format: functional
Streptococcus pyogenes [39] = assay: Antimicrobial activity against Streptococcus pyogenes C203; format: functional
Streptococcus pyogenes [40] = assay: In vivo effective dose against experimental infections in rodent caused by Streptococcus pyogenes C203 when administered orally; format: functional; settings: po
Collinsella aerofaciens [41] = assay: In vitro antimicrobial activity against anaerobic bacteria aerofaciens 1235; format: functional
[42] = tested on: Peptostreptococcus anaerobius; assay: In vitro antimicrobial activity against anaerobic bacteria peptostreptococcus anaerobius 1428,; format: functional

CC[C@H]1OC(=O)C[C@@H](O)[C@H](C)[C@@H](O[C@@H]2O[C@H](C)[C@@H](O)[C@H](N(C)C)[C@H]2O)[C@@H](CC=O)C[C@@H](C)C(=O)/C=C/C(C)=C/[C@@H]1CO
MIC (Bacteroides fragilis [1]): 32 µg/mL (≈ 53.5 µM)
MIC (Bacteroides fragilis [2]): 64 µg/mL (≈ 107 µM)
MIC (Bacteroides fragilis [3]): 32 µg/mL (≈ 53.5 µM)
MIC (Eikenella corrodens): 32 µg/mL (≈ 53.5 µM)
MIC (Phocaeicola vulgatus): 32 µg/mL (≈ 53.5 µM)
MIC [4]: 8 µg/mL (≈ 13.4 µM)
MIC [5]: 128 µg/mL (≈ 214 µM)
MIC (Clostridioides difficile): 4 µg/mL (≈ 6.69 µM)
MIC (Clostridium perfringens): < 0.5 µg/mL
MIC (Clostridium septicum): 4 µg/mL (≈ 6.69 µM)
MIC (Chlamydia trachomatis): 0.5 µg/mL (≈ 0.836 µM)
MIC (Fusobacterium): < 0.005 µg/mL
MIC (Haemophilus influenzae [6]): 2 µg/mL (≈ 3.35 µM)
MIC (Haemophilus influenzae [7]): 2 µg/mL (≈ 3.35 µM)
MIC (Haemophilus influenzae [8]): 2 µg/mL (≈ 3.35 µM)
MIC [9]: 4 µg/mL (≈ 6.69 µM)
MIC [10]: 1 µg/mL (≈ 1.67 µM)
MIC [11]: 2 µg/mL (≈ 3.35 µM)
MIC (Anaerococcus prevotii): 16 µg/mL (≈ 26.8 µM)
MIC (Cutibacterium acnes): 8 µg/mL (≈ 13.4 µM)
MIC (Streptococcus [12]): 0.5 µg/mL (≈ 0.836 µM)
MIC (Streptococcus [13]): 0.5 µg/mL (≈ 0.836 µM)
MIC (Streptococcus [14]): 0.5 µg/mL (≈ 0.836 µM)
MIC (Streptococcus [15]): 1 µg/mL (≈ 1.67 µM)
MIC (Streptococcus [16]): 0.25 µg/mL (≈ 0.418 µM)
MIC [17]: > 128 µg/mL
MIC (Staphylococcus aureus [18]): 1 µg/mL (≈ 1.67 µM)
MIC (Staphylococcus aureus [19]): 1 µg/mL (≈ 1.67 µM)
MIC (Staphylococcus aureus [20]): 1 µg/mL (≈ 1.67 µM)
MIC (Staphylococcus aureus [21]): 2 µg/mL (≈ 3.35 µM)
MIC (Staphylococcus aureus [22]): 2 µg/mL (≈ 3.35 µM)
ED50 (Streptococcus pyogenes [23]): 3.3 mg/kg
ED50 (Streptococcus pyogenes [24]): 97 mg/kg
MIC (Streptococcus pneumoniae [25]): > 128 µg/mL
ED50 (Streptococcus pyogenes [26]): 3.9 mg/kg
MIC (Streptococcus sanguinis): 0.25 µg/mL (≈ 0.418 µM)
MIC (Streptococcus pneumoniae [27]): 0.25 µg/mL (≈ 0.418 µM)
MIC [28]: 1 µg/mL (≈ 1.67 µM)
MIC [29]: 0.25 µg/mL (≈ 0.418 µM)
MIC (Enterococcus faecium): 1 µg/mL (≈ 1.67 µM)
MIC (Streptococcus pyogenes [30]): 0.25 µg/mL (≈ 0.418 µM)
MIC (Streptococcus viridans): > 128 µg/mL
MIC (Streptococcus [31]): 1 µg/mL (≈ 1.67 µM)
MIC (Staphylococcus aureus [32]): 1 µg/mL (≈ 1.67 µM)
MIC (Haemophilus influenzae [33]): 4 µg/mL (≈ 6.69 µM)
MIC [34]: 8 µg/mL (≈ 13.4 µM)
MIC [35]: < 0.5 µg/mL
MIC (Collinsella aerofaciens [36]): < 0.5 µg/mL
MIC (Streptococcus [37]): 0.5 µg/mL (≈ 0.836 µM)
MIC [38]: 32 µg/mL (≈ 53.5 µM)
MIC (Streptococcus pyogenes [39]): 0.25 µg/mL (≈ 0.418 µM)
ED50 (Streptococcus pyogenes [40]): 102 mg/kg

CC[C@H]1OC(=O)C[C@@H](O)[C@H](C)[C@@H](O[C@@H]2O[C@H](C)[C@@H](O[C@H]3C[C@@](C)(O)[C@@H](O)[C@H](C)O3)[C@H](N(C)C)[C@H]2O)[C@@H](CCO)C[C@@H](C)C(=O)/C=C/C(C)=C/[C@@H]1CO[C@@H]1O[C@H](C)[C@@H](O)[C@@H](OC)[C@H]1OC [RELOMYCIN]
MIC (Bacteroides fragilis [1]): 4 µg/mL (≈ 4.36 µM)
MIC (Bacteroides fragilis [2]): > 8 µg/mL
MIC (Bacteroides fragilis [3]): 8 µg/mL (≈ 8.71 µM)
MIC (Eikenella corrodens): > 8 µg/mL
MIC (Phocaeicola vulgatus): > 8 µg/mL
MIC [4]: 4 µg/mL (≈ 4.36 µM)
MIC [5]: 4 µg/mL (≈ 4.36 µM)
MIC (Clostridioides difficile): 1 µg/mL (≈ 1.09 µM)
MIC (Clostridium perfringens): > 8 µg/mL
MIC (Clostridium septicum): 8 µg/mL (≈ 8.71 µM)
MIC (Chlamydia trachomatis): > 1 µg/mL
MIC (Collinsella aerofaciens [41]): 1 µg/mL (≈ 1.09 µM)
MIC (Fusobacterium): 4 µg/mL (≈ 4.36 µM)
MIC (Haemophilus influenzae [8]): > 128 µg/mL
MIC [10]: > 8 µg/mL
MIC [11]: 1 µg/mL (≈ 1.09 µM)
MIC (Anaerococcus prevotii): > 8 µg/mL
MIC (Cutibacterium acnes): 8 µg/mL (≈ 8.71 µM)
MIC (Staphylococcus aureus [18]): 4 µg/mL (≈ 4.36 µM)
ED50 (Streptococcus pyogenes [26]): 15.4 mg/kg
MIC (Streptococcus pneumoniae [27]): 32 µg/mL (≈ 34.9 µM)
MIC [28]: 4 µg/mL (≈ 4.36 µM)
MIC (Enterococcus faecium): 64 µg/mL (≈ 69.7 µM)
MIC (Streptococcus pyogenes [30]): 2 µg/mL (≈ 2.18 µM)
MIC [42]: > 8 µg/mL
MIC [34]: 8 µg/mL (≈ 8.71 µM)
MIC [35]: 1 µg/mL (≈ 1.09 µM)
ED50 (Streptococcus pyogenes [40]): > 100 mg/kg

CC[C@H]1OC(=O)C[C@@H](O)[C@H](C)[C@@H](O[C@@H]2O[C@H](C)[C@@H](O)[C@H](N(C)C)[C@H]2O)[C@@H](CCO)C[C@@H](C)C(=O)/C=C/C(C)=C/[C@@H]1CO
MIC (Bacteroides fragilis [1]): > 8 µg/mL
MIC (Bacteroides fragilis [2]): > 8 µg/mL
MIC (Bacteroides fragilis [3]): > 8 µg/mL
MIC (Eikenella corrodens): > 8 µg/mL
MIC (Phocaeicola vulgatus): > 8 µg/mL
MIC [4]: > 8 µg/mL
MIC [5]: > 8 µg/mL
MIC (Clostridioides difficile): 4 µg/mL (≈ 6.67 µM)
MIC (Clostridium perfringens): 4 µg/mL (≈ 6.67 µM)
MIC (Chlamydia trachomatis): > 1 µg/mL
MIC (Collinsella aerofaciens [41]): 8 µg/mL (≈ 13.3 µM)
MIC (Fusobacterium): > 8 µg/mL
MIC (Haemophilus influenzae [8]): 32 µg/mL (≈ 53.4 µM)
MIC [10]: > 8 µg/mL
MIC [11]: > 8 µg/mL
MIC (Anaerococcus prevotii): > 8 µg/mL
MIC (Cutibacterium acnes): 4 µg/mL (≈ 6.67 µM)
MIC (Staphylococcus aureus [18]): 64 µg/mL (≈ 107 µM)
ED50 (Streptococcus pyogenes [26]): > 10 mg/kg
MIC (Streptococcus pneumoniae [27]): 64 µg/mL (≈ 107 µM)
MIC [28]: 32 µg/mL (≈ 53.4 µM)
MIC (Enterococcus faecium): 64 µg/mL (≈ 107 µM)
MIC (Streptococcus pyogenes [30]): 16 µg/mL (≈ 26.7 µM)
MIC [34]: > 8 µg/mL
MIC [35]: 4 µg/mL (≈ 6.67 µM)
MIC [38]: > 8 µg/mL
ED50 (Streptococcus pyogenes [40]): > 100 mg/kg
